From ChEMBL document CHEMBL1141446, “Uncovering biosynthetic potential of plant-associated fungi: effect of culture conditions on metabolite production by Paraphaeosphaeria quadriseptata and Chaetomium chiversii” (J Nat Prod, 2007)
Activity calls are given as the source filed them. The calls are words filed in the database; no cut-off is given here.

Key:
Mus musculus = species on record: Mus musculus; assay: Induction of heat shock in mouse 3T3-Y9/B12 reporter cells at 5 uM by heat shock induction assay; assay type: functional
SF-268 = assay: Antiproliferative activity against human SF268 cells by MTT assay; assay type: functional, cell-based
Outline: (§1)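 Cells were exposed for 72 h to serial dilutions of test compound in RPMI 1640 supplemented with 10% fetal bovine serum. Viability was read by MTT assay, and IC50 was taken as the concentration giving 50% inhibition of proliferation/survival. A positive control was run alongside.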

MCF7 = assay: Antiproliferative activity against human MCF7 cells by MTT assay; assay type: functional, cell-based; outline: as §1
NCI-H460 = assay: Antiproliferative activity against human NCI-H460 cells by MTT assay; assay type: functional, cell-based; outline: as §1

| Structure (SMILES) | Activity (Mus musculus) | IC50 (SF-268) | IC50 (MCF7) | IC50 (NCI-H460) |
| --- | --- | --- | --- | --- |
| C[C@@H]1C[C@H]2O[C@@H]2/C=C\C=C\C(=O)Cc2c(Cl)c(O)cc(O)c2C(=O)O1 | Active | – | – | – |
| C[C@@H]1C[C@H]2O[C@@H]2CC/C=C/C(=O)Cc2cc(O)cc(O)c2C(=O)O1 [MONOCILLIN III] | Active | 300 nM | 400 nM | 500 nM |
| COc1cccc2c1C(=O)c1c(O)c3c(c(O)c1C2=O)C[C@@](O)(C(=O)CO)C[C@@H]3O[C@H]1C[C@H](N)[C@H](O)[C@H](C)O1 [DOXORUBICIN] | – | – | – | 10 nM |
| C[C@@H]1C[C@H]2O[C@@H]2/C=C\C=C\C(=O)Cc2cc(O)cc(O)c2C(=O)O1 [MONOCILLIN I] | Active | 720 nM | 600 nM | 350 nM |
| C[C@@H]1C[C@H]2O[C@@H]2C[C@H](O)/C=C/C(=O)Cc2cc(O)cc(O)c2C(=O)O1 | Active | 550 nM | 150 nM | 300 nM |
